Compounds with a hit are over-represented: about 4.7% of the library has one in this group of screens.
MrgX1 allo act: positive allosteric modulators of MrgX1, primary screen, HEK293 cells, Fluo-4 calcium flux | 310,000 compounds, 0.63% hits | FDSS; hits give high values | B-score at 10 µM | Mas-related G-protein coupled receptor member X1 (Homo sapiens), Q96LB2;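 active = plate-corrected calcium response at least 3 library SD above typical, normal starting fluorescence, not activating the receptor alone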;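 note: compound read alongside a low EC10 to EC30 dose of BAM8-22 agonist; peak minus trough fluorescence over baseline measured at the second addition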
KCC2 mod: KCC2 cotransporter modulators, thallium flux, primary screen, cell-based, HEK293 KCC2, FluoZin-2 fluorescence, MLSMR | KCC2 cells, thallium flux FluoZin-2 fluorescence | B-score of Tl+ flux slope (higher = more flux/activation; lower = inhibition) at 10 µM | 190,000 compounds, 2.2% hits | AID 1456, 2008;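 active = thallium flux slope and its plate-corrected score both differing from the plate sample mean at a set confidence after two filtering rounds, in either direction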;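 note: slope of fluorescence scaled to starting intensity during 10 to 20 s after thallium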
RGS4 act: RGS4 potentiators or activators, primary screen, cell-based, HEK293 M3R inducible RGS4, calcium flux | carbachol calcium flux Fluo4; hits give low values | B-score at 10 µM | 310,000 compounds, 0.92% hits | AID 463111, 2010;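 active = B-score of the integrated calcium signal more than 4 SD below the library mean, with starting fluorescence not abnormally high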;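 note: negative B-score means reduced calcium response which marks RGS4 activation or potentiation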
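test system = M3R-expressing HEK293 line, RGS4 induced by doxycycline | probe or stimulus = carbachol at ECmax as muscarinic agonist stimulus | timing = dye loading 30 min 37 °C, buffer rest 30 min RT | signal = calcium dye Fluo4 fluorescence | evaluation = B score from integrated fluorescence ratio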
MrgX1 antagonist: antagonists of human MrgX1 receptor, primary screen, HEK293 cells, Fluo-4 calcium flux; Mas-related G-protein coupled receptor member X1 (Homo sapiens), Q96LB2; AID 588676, 2011; 310,000 compounds, 1.3% hits; B-score at 10 µM; BAM8-22 antagonism; hits give low values;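 active = calcium-response B-score plate-corrected more than 3 library SD below zero, starting fluorescence within 5 deviations, no agonist response on first addition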;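 note: peak minus trough fluorescence over baseline after final BAM8-22 challenge near maximal dose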
RGS4 inh: RGS4 inhibitors, primary screen, cell-based, HEK293 M3R inducible RGS4, calcium flux. Regulator of G-protein signaling 4 (Homo sapiens), P49798. 310,000 compounds, 0.45% hits. B-score at 10 µM. Fluo-4 calcium flux; hits give high values; triggered by carbachol at its EC20;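 active = B-score, a plate-corrected calcium signal, over three deviations above library mean, with baseline fluorescence within five deviations of library mean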;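 note: RGS4 expression induced by doxycycline in cells with stable M3 receptor; B-score is computed from the integrated fluorescence ratio over baseline after carbachol; higher B-score means a larger calcium signal and so more RGS4 inhibition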
MrgX1 agonist: agonists of human MrgX1 receptor, primary screen, HEK293 cells, Fluo-4 calcium flux; Mas-related G-protein coupled receptor member X1 (Homo sapiens), Q96LB2; Fluo-4 calcium fluorescence, agonist mode; hits give high values; B-score at 10 µM; 310,000 compounds, 0.44% hits; AID 588627, 2011;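 active = calcium response B-score plate-corrected fluorescence ratio at least 3 library SD, with starting fluorescence B-score inside 5 SD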
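times = overnight plating, then 30 min 37 °C plus 30 min room-temperature dye loading | assay system = stable human MrgX1 HEK293 cell line | input = fifteen thousand cells per well | signal = kinetic calcium dye fluorescence, Fluo-4 NW | dosing = compound delivered in addition one of three | read-out = B-scored fluorescence response ratio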
KCC2 secondary: KCC2 modulators in sodium-free buffer, confirmation, cell-based, HEK293 KCC2, thallium flux, secondary assay; shares compounds with KCC2 mod; AID 1713, 2009; FluoZin2 fluorescence; hits give high values; 3,700 compounds, 15% hits; normalised thallium flux (F/F0 slope) at 10 µM;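 active = thallium flux slope above the same plate's solvent-only control mean plus 3 SD; inconclusive = the two replicate wells disagree; inactive = no significant difference from solvent-only control wells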
KCC2 bumet counter: thallium flux persisting under bumetanide in KCC2 cells, confirmation, counter-screen for KCC2 modulator project, cell-based, HEK293 KCC2, FluoZin2, secondary assay 3. shares compounds with KCC2 mod. HEK293-KCC2 + bumetanide/ouabain; hits give high values. normalized thallium flux at 10 µM. 3,700 compounds, 49% hits. AID 1714, 2009;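 active = thallium entry rate above the same plate's blocked-transporter control wells by more than 3 SD; inconclusive = the two repeat wells disagree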;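 note: raw slope of fluorescence over initial fluorescence between 10 and 20 s after thallium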
KCC2 secondary2: KCC2 modulators without ouabain present, confirmation, cell-based, HEK293 KCC2, thallium flux, FluoZin2, secondary assay 2; shares compounds with KCC2 mod; thallium flux FluoZin2 fluorescence; actives lie on both sides; F/F0 rise rate, 10–20 s post-thallium; normalized thallium flux at 10 µM; 3,700 compounds, 23% hits;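 active = thallium flux slope more than 3 SD above or below the plate's solvent-only control mean, mostly below; inconclusive = the two repeat wells disagreed; inactive = no significant shift from solvent-only controls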;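 note: raw slope with 0.1% DMSO as baseline and bumetanide as block control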
HEK counter1: thallium flux modulation in parental HEK cells, confirmation, counter-screen for KCC2 modulator project, cell-based, counterscreen 1; thallium flux rate (normalised fluorescence) at 10 µM; HEK293 parental cells, thallium flux FluoZin2, ouabain; baseline-ratio fluorescence slope, 10–20 s after thallium; shares compounds with KCC2 mod; AID 1716, 2009; 3,700 compounds, 46% hits;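 active = thallium flux rate significantly above the same plate's solvent-only control wells, beyond their mean plus 3 SD; inconclusive = the two replicate wells gave conflicting results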
KCC2 retest ouab: KCC2 inhibitors and activators, ouabain retest, confirmation, HEK-KCC2 cells. shares compounds with KCC2 mod. HEK293-KCC2, thallium flux FluoZin2 fluorescence; bidirectional: low = inhibitor, high = activator. raw Tl+ flux slope (below DMSO = inhibition, above = activation) at 10 µM. 3,700 compounds, 48% hits. AID 1717, 2009;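 active = thallium flux slope beyond 3 SD from same-plate DMSO control mean in most replicates, usually higher, sometimes lower; inconclusive = repeat tests gave conflicting results; inactive = no significant difference from controls in most replicates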;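 note: slope of initial-normalized fluorescence between seconds 10 and 20 after thallium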
HEK293 Tl flux2: native HEK Tl+ uptake effects, second counter-screen – HEK cells, counterscreen 2, counter-screen for KCC2 modulator project, confirmation; thallium flux slope at 10 µM; shares compounds with KCC2 mod; AID 1718, 2009; 3,700 compounds, 33% hits; HEK293 parental, thallium flux FluoZin-2 fluorescence slope;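 active = thallium flux slope above the same plate's solvent-control mean plus 3 SD in both duplicate wells; inconclusive = duplicate wells that disagreed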;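 note: run without ouabain in cells lacking the KCC2 cotransporter; slope of fluorescence scaled to its starting value between 10 and 20 s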
An asterisk follows results filed as active; i = inactive; ? = inconclusive; / = no result shown.

SMILES | MrgX1 allo act | KCC2 mod | RGS4 act | MrgX1 antagonist | RGS4 inh | MrgX1 agonist | KCC2 secondary | KCC2 bumet counter | KCC2 secondary2 | HEK counter1 | KCC2 retest ouab | HEK293 Tl flux2
CCOC(=O)N=Nc1c(O)n(Cc2ccccc2)c2ccccc12 | i | 6.9* | i | i | i | i | 0.0057 | 0.013* | 0.034 | 0.012* | 0.023 | 0.014*
Cc1ccc(C)c(N2CCN(C(=O)c3ccc(NC4=NC5CS(=O)(=O)CC5S4)cc3)CC2)c1 (configuration not stated) | i | / | i | i | i | i | / | / | / | / | / | /
Cc1nc(C)c(-c2csc(Nc3cccc(O)c3)n2)s1 | i | / | i | i | i | i | / | / | / | / | / | /
C(=C\c1ccccc1)/CSc1nnc(-c2ccccc2)n1Cc1ccco1 | i | -2.9 | i | i | i | i | 0.016 | ? | 0.023* | 0.0042* | 0.013* | 0.0074*
CN(C)S(=O)(=O)c1ccc(NC(=S)NC(=O)c2cccs2)cc1 | i | 4* | i | i | i | i | 0.0094 | 0.016* | 0.029 | 0.0084* | ? | 0.0097
COc1ccc(Nc2nc(NCc3ccco3)nc(N)c2[N+](=O)[O-])cc1 | i | 0.36 | i | i | i | i | / | / | / | / | / | /
CCc1cc2cc(C)cc(C)c2nc1SCC(=O)N1CCN(C(=O)c2ccco2)CC1 | i | -0.23 | / | i | / | i | / | / | / | / | / | /
CCn1c(SCC(=O)Nc2nc3ccccc3s2)nc2c(c1=O)SC(C)C2 (configuration not stated) | i | -4.1* | i | i | i | i | 0.0072 | 0.0052 | 0.03 | 0.0057* | 0.02* | 0.0091
CC1CN(c2cnn(C(C)C)c(=O)c2Cl)CC(C)O1 (configuration not stated) | i | / | i | i | i | i | / | / | / | / | / | /
O=C(COC(=O)CCCOc1ccccc1)NC1CCS(=O)(=O)C1 (configuration not stated) | i | / | i | i | i | i | / | / | / | / | / | /
CCOC(=O)C1=C(N)OC2=C(C(=O)CCC2)C1c1sccc1C (configuration not stated) | i | -6.4* | i | i | i | i | 0.0059 | 0.0045 | ? | 0.0062* | 0.017 | 0.0088*
